Experimental data reported in ChEMBL document CHEMBL4049441, “Transforming Sphingosine Kinase 1 Inhibitors into Dual and Sphingosine Kinase 2 Selective Inhibitors: Design, Synthesis, and in Vivo Activity” (J Med Chem, 2017).
Activity calls are given as the source filed them. The rule behind the calls is not given here.

Experiments:
[1] = molecular target: T1, Sphingosine kinase 2 (Homo sapiens) (UniProt Q9NRA0); test: Inhibition of recombinant human SPHK2 assessed as residual activity at 0.3 uM using sphingosine as substrate after 30 mins in presence of gamma-[32P]-ATP by liquid scintillation counting relative to control
T1 sequence (whole entry): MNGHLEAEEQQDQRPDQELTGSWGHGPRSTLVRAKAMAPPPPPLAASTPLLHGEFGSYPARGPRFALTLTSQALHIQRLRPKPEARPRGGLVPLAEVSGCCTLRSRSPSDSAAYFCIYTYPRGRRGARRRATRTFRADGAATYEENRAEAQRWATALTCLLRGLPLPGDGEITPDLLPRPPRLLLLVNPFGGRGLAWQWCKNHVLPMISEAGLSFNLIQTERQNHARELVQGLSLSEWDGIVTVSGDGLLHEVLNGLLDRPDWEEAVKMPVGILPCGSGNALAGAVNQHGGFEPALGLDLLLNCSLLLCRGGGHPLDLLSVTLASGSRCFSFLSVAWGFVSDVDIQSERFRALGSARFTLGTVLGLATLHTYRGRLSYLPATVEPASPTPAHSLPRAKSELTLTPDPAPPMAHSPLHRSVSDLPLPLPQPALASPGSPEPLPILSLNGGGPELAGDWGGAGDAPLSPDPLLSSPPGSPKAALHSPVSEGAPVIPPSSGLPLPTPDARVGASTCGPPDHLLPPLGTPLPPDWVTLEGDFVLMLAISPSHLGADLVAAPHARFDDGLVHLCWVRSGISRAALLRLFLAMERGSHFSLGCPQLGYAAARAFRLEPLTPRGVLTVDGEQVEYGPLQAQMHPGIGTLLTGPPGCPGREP
Summary of the method: (§1)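 Recombinant human SphK1 or SphK2 from cell lysate, briefly incubated with or without compound at 0.3 μM, sphingosine (5 μM for SphK1, 10 μM for SphK2) and 250 μM γ-[³²P]ATP. Radiolabelled S1P extracted, resolved by TLC and counted by scintillation. Activity reported as % of no-inhibitor control; triplicate.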

[2] = molecular target: T2, Sphingosine kinase 2 (Homo sapiens, UniProt Q9NRA0); test: Inhibition of recombinant human SPHK2 at using sphingosine as substrate after 30 mins in presence of gamma-[32P]-ATP by liquid scintillation counting
T2 sequence (Q9NRA0 whole entry): T1 sequence (whole entry)

[3] = molecular target: T3, Sphingosine kinase 2 (Mus musculus, UniProt Q9JIA7); test: Inhibition of recombinant mouse SPHK2 using sphingosine as substrate in presence ATP
T3 sequence (Q9JIA7 whole entry): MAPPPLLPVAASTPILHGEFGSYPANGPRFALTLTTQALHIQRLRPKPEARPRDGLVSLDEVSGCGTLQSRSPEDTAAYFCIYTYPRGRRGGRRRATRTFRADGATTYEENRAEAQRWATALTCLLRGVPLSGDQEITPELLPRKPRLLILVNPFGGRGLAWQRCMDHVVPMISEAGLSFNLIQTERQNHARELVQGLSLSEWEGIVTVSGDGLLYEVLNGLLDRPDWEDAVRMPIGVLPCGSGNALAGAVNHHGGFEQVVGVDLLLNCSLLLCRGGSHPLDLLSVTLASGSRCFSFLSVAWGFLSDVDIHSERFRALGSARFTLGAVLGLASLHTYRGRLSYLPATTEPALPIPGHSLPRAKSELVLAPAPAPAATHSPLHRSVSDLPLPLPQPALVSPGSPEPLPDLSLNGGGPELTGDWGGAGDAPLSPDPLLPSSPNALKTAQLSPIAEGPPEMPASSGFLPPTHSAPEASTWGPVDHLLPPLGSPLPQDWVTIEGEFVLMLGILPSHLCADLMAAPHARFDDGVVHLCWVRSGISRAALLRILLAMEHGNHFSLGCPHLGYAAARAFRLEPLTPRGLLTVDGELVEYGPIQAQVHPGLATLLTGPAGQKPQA

[4] = Selectivity ratio of Ki for recombinant human SPHK1 to Ki for recombinant mouse SPHK2
[5] = molecular target: T4, Sphingosine kinase 1 (Homo sapiens, UniProt Q9NYA1); test: Inhibition of recombinant human SPHK1 using sphingosine as substrate in presence ATP; summary of the method: as §1
T4 sequence (Q9NYA1 whole entry): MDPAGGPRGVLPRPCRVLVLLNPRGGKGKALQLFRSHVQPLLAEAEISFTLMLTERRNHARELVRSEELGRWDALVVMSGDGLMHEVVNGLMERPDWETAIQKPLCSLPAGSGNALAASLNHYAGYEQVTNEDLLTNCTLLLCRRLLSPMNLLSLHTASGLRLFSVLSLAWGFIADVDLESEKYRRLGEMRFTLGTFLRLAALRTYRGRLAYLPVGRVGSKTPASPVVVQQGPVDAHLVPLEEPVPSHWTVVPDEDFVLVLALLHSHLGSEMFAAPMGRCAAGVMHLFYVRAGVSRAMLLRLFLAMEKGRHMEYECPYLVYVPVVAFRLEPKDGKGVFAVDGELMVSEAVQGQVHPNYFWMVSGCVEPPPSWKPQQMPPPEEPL

[6] = molecular target: T1, Sphingosine kinase 2 (Homo sapiens); test: Inhibition of recombinant human SPHK2 using sphingosine as substrate up to 1 uM after 30 mins in presence of gamma-[32P]-ATP by liquid scintillation counting
[7] = molecular target: T1, Sphingosine kinase 2 (Homo sapiens); test: Inhibition of SPHK2 in human U937 cells assessed as effect on sphingosine levels at 0.1 to 1 uM after 2 hrs by LC-MS/MS analysis; format: cell-based
Summary of the method: (§2)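 U937 human histiocytic lymphoma cells (express both SphK isotypes) incubated with compound for 2 h, pelleted, lysed; 2–3 × 10⁶ cells extracted in methanol:chloroform (3:1) with D7-S1P/D7-sphingosine internal standards, KOH hydrolysis, then S1P and sphingosine measured by LC-MS-MS. Expressed as pmol per 10⁶ cells; duplicate experiments; unpaired t test against control.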

[8] = tested on: Mus musculus; test: In vivo inhibition of SPHK2 in C57BL/6J mouse assessed as increase in S1P levels at 10 mg/kg, ip after 24 hrs by LC-MS/MS analysis; format: functional, organism-based
Summary of the method: (§3)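 Single intraperitoneal dose of 10 mg/kg in C57BL6/j mice, groups of 3 to 4; vehicle controls received an equal volume of 2% hydroxypropyl-β-cyclodextrin. Blood was sampled at set time points over 24 h. Whole blood (10 μl) was extracted in methanol:chloroform (3:1) with D7-S1P and D7-sphingosine internal standards, base-hydrolysed with KOH, and S1P quantified by reverse-phase C18 LC-MS-MS.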

[9] = molecular target: T1, Sphingosine kinase 2 (Homo sapiens); test: Inhibition of SPHK2 in human U937 cells assessed as effect on sphingosine levels at 0.3 to 1 uM after 2 hrs by LC-MS/MS analysis; format: cell-based; summary of the method: as §2
[10] = tested on: Mus musculus; test: In vivo inhibition of SPHK2 in C57BL/6J mouse assessed as increase in S1P levels at 10 mg/kg, ip after 2 to 6 hrs by LC-MS/MS analysis; format: functional, organism-based; summary of the method: as §3
[11] = molecular target: T1, Sphingosine kinase 2 (Homo sapiens); test: Inhibition of SPHK2 in human U937 cells assessed as decrease in S1P levels after 2 hrs by LC-MS/MS analysis; format: cell-based; summary of the method: as §2
[12] = molecular target: T4, Sphingosine kinase 1

SMILES: Cc1ccc(-c2csc(Nc3ccc(-c4noc(C[C@@H]5CCCN5C(=N)N)n4)cc3)n2)cc1C
- Activity [1]: 67%

SMILES: N=C(N)N1CCC[C@H]1Cc1nc(-c2ccc(Nc3nc(-c4cc(F)cc(C(F)(F)F)c4)cs3)cc2)no1
- Activity [1]: 30%
- Ki [2]: 170 nM

SMILES: N=C(N)N1CCC[C@H]1Cc1nc(-c2ccc(Nc3nc(-c4ccc(Br)cc4)cs3)cc2)no1
- Activity [1]: 46%

SMILES: N=C(N)N1CCC[C@H]1Cc1nc(-c2ccc(Nc3nc(-c4cccc(Br)c4)cs3)cc2)no1
- Activity [1]: 44%

SMILES: N=C(N)N1CCC[C@H]1Cc1nc(-c2ccc(Nc3nc(-c4ccc(-c5cccc(C(F)(F)F)c5)cc4)cs3)cc2)no1
- Activity [1]: 85%

SMILES: N=C(N)N1CCC[C@H]1Cc1nc(-c2ccc(Nc3nc(-c4cc(C(F)(F)F)ccc4F)cs3)cc2)no1
- Activity [1]: 48%

SMILES: N=C(N)N1CCC[C@H]1Cc1nc(-c2ccc(Nc3nc(-c4ccccc4)cs3)cc2)no1
- Activity [1]: 83%

SMILES: COc1ccc(-c2csc(Nc3ccc(-c4noc(C[C@@H]5CCCN5C(=N)N)n4)cc3)n2)cc1OC
- Activity [1]: 100%

SMILES: N=C(N)N1CCC[C@H]1Cc1nc(-c2ccc(Nc3nc(-c4cccc(OC(F)(F)F)c4)cs3)cc2)no1
- Activity [1]: 82%

SMILES: CCCCCCCCc1ccc2cc(-c3noc(C4CCCN4C(=N)N)n3)ccc2c1 (single isomer, unassigned)
- Ki [3]: 1300 nM
- Ratio Ki [4]: 10
- Ki [5]: 12000 nM

SMILES: N=C(N)N1CCC[C@H]1Cc1nc(-c2ccc(Nc3nc(-c4ccc(OC(F)(F)F)cc4)cs3)cc2)no1
- Activity [1]: 44%
- Ki [2]: 250 nM

SMILES: N=C(N)N1CCC[C@H]1Cc1nc(-c2ccc(Nc3nc(-c4ccc(F)c(F)c4)cs3)cc2)no1
- Activity [1]: 51%

SMILES: N=C(N)N1CCC[C@H]1Cc1nc(-c2ccc(Nc3nc(-c4ccc(Cl)c(Cl)c4)cs3)cc2)no1
- Activity [1]: 46%

SMILES: Cc1ccc(-c2csc(Nc3ccc(-c4noc(C[C@@H]5CCCN5C(=N)N)n4)cc3)n2)cc1
- Activity [1]: 80%

SMILES: N=C(N)N1CCC[C@H]1Cc1nc(-c2ccc(Nc3nc(-c4cccc(-c5ccccc5)c4)cs3)cc2)no1
- Activity [1]: 73%

SMILES: CN(c1ccc(-c2noc(C[C@@H]3CCCN3C(=N)N)n2)cc1)c1nc(-c2ccc(-c3ccccc3)cc2)cs1
- inhibition [6]: inactive
- Activity [1]: 100%

SMILES: N=C(N)N1CCC[C@H]1Cc1nc(-c2ccc(Nc3nc(-c4ccccc4C(F)(F)F)cs3)cc2)no1
- Activity [1]: 72%

SMILES: N=C(N)N1CCC[C@H]1Cc1nc(-c2ccc(Nc3nc(-c4ccc(-c5ccc(C(F)(F)F)cc5)cc4)cs3)cc2)no1
- Activity [1]: 96%

SMILES: N=C(N)N1CCC[C@H]1Cc1nc(-c2ccc(Nc3nc(-c4cccc(F)c4)cs3)cc2)no1
- Activity [1]: 45%

SMILES: N=C(N)N1CCC[C@H]1Cc1nc(-c2ccc(Nc3nc(-c4ccc(-c5ccccc5)cc4)cs3)cc2)no1
- inhibition [7]: Active
- Activity [1]: 27%
- inhibition [8]: inactive
- Ki [2]: 90 nM
- inhibition [9]: Active
- inhibition [10]: Active
- inhibition [11]: Dose-dependent effect

SMILES: N=C(N)N1CCC[C@H]1Cc1nc(-c2ccc(Nc3nc(-c4ccc(Cl)cc4)cs3)cc2)no1
- Activity [1]: 51%

SMILES: COc1ccc(-c2csc(Nc3ccc(-c4noc(C[C@@H]5CCCN5C(=N)N)n4)cc3)n2)cc1
- Activity [1]: 100%

SMILES: N=C(N)N1CCC[C@H]1Cc1nc(-c2ccc(Nc3nc(-c4cccc(Cl)c4)cs3)cc2)no1
- Activity [1]: 45%

SMILES: N=C(N)N1CCC[C@H]1Cc1nc(-c2ccc(Nc3nc(-c4cccc(C(F)(F)F)c4)cs3)cc2)no1
- inhibition [7]: Active
- Activity [1]: 28%
- Ki [2]: 90 nM
- inhibition [11]: Dose-dependent effect

SMILES: N=C(N)N1CCC[C@H]1Cc1nc(-c2ccc(Nc3nc(-c4ccc(F)c(C(F)(F)F)c4)cs3)cc2)no1
- Activity [1]: 33%
- Ki [2]: 170 nM

SMILES: COc1cccc(-c2csc(Nc3ccc(-c4noc(C[C@@H]5CCCN5C(=N)N)n4)cc3)n2)c1
- Activity [1]: 100%

SMILES: CCCCCOc1ccc2cc(-c3noc([C@H]4[C@@H](O)CCN4C(=N)N)n3)ccc2c1
- Ki [12]: 730 nM

SMILES: N=C(N)N1CCC[C@H]1Cc1nc(-c2ccc(Nc3nc(-c4cc(C(F)(F)F)cc(C(F)(F)F)c4)cs3)cc2)no1
- Activity [1]: 63%

SMILES: N=C(N)N1CCC[C@H]1Cc1nc(-c2ccc(Nc3nc(-c4cccnc4)cs3)cc2)no1
- Activity [1]: 94%

SMILES: N=C(N)N1CCC[C@H]1Cc1nc(-c2ccc(Nc3nc(-c4ccc(-c5ccc(F)cc5)cc4)cs3)cc2)no1
- Activity [1]: 31%

SMILES: N=C(N)N1CCC[C@H]1Cc1nc(-c2ccc(Nc3nc(-c4ccc(C(F)(F)F)cc4)cs3)cc2)no1
- Activity [1]: 36%
- Ki [2]: 390 nM

SMILES: N=C(N)N1CCC[C@H]1Cc1nc(-c2ccc(Nc3nc(-c4ccccc4F)cs3)cc2)no1
- Activity [1]: 44%

SMILES: N=C(N)N1CCC[C@H]1Cc1nc(-c2ccc(Oc3nc(-c4ccc(C(F)(F)F)cc4)cs3)cc2)no1
- Activity [1]: 55%

SMILES: N=C(N)N1CCC[C@H]1Cc1nc(-c2ccc(Nc3nc(-c4ccncc4)cs3)cc2)no1
- Activity [1]: 94%

SMILES: COc1ccc(-c2csc(Nc3ccc(-c4noc(C[C@@H]5CCCN5C(=N)N)n4)cc3)n2)cc1Cl
- Activity [1]: 71%

SMILES: N=C(N)N1CCC[C@H]1Cc1nc(-c2ccc(Nc3nc(-c4ccc(F)cc4)cs3)cc2)no1
- Activity [1]: 55%

SMILES: N=C(N)N1CCC[C@H]1Cc1nc(-c2ccc(Nc3nc(-c4cc5ccccc5o4)cs3)cc2)no1
- Activity [1]: 67%

SMILES: N=C(N)N1CCC[C@H]1Cc1nc(-c2ccc(Nc3nc(-c4cc(F)cc(F)c4)cs3)cc2)no1
- Activity [1]: 43%
